Measured values published in the EternaBench riboswitch data.

Tested on: MS2 coat protein
Assay: apparent Kd, MS2 coat protein; higher = weaker binding; RNA-MaP array; FMN 200 µM where present
In short: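 Apparent Kd: the median of filtered binding-curve fits from single clusters. Designs were transcribed on Illumina sequencing-chip clusters by stalled E. coli RNA polymerase and titrated with SNAP-549-labelled MS2 coat protein from 0.7 or 1.5 nM, doubling to 3 µM, in 100 mM Tris-HCl pH 7.5, 80 mM KCl, 4 mM MgCl2, BSA, DTT, yeast tRNA and Tween-20. Each series ran without and then with constant ligand, and green signal was normalised to red-channel RNA signal and control-cluster median Fmax.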

[1] = designed as: OFF switch for flavin mononucleotide, no ligand
[2] = ligand present: flavin mononucleotide, designed as: OFF switch for flavin mononucleotide
[3] = designed as: ON switch for flavin mononucleotide, no ligand
[4] = ligand present: flavin mononucleotide, designed as: ON switch for flavin mononucleotide

Sequence | apparent Kd [1] [nM] | apparent Kd [2] [nM] | apparent Kd [3] [nM] | apparent Kd [4] [nM]
UUCGUGCAGCUUUGCUGUACGAGUACAUGAGGAUCACCCAUGUAGGAUAUGGUACGCUUUGCGUGCUAGAAGGAUAUGUGUAGC | 33 | 37 |  | 
AUCCGACAUGUAGGAUAUGCGUGGCGAAGCUAUGCAGAAGGACAUGAGGAUCACCCAUGUUUUACCGUCUGCGUACAGACGGUG | 286 | 240 |  | 
CCGUCGCUUAGCGCUCCUCAUACAUGAGGAUCACCCAUGUACAGAAGGCGGAGGGCCAGGCCCACCGAGGAUAUGUAAGUGUGA | 73 | 73.2 |  | 
UUCAUCAAUGAAGGAUAUCUAUAUCCAACAUGAGGAUCACCCAUGUUGAGGAUCACCUAUGUAAAGGAGAAGGUUAAUAUAACU |  |  | 6.83 | 6.32
UUAAUUAUACAAGGAUAUCUAUUGUAGUUUCGACAUACAUGAGGAUCACCCAUGUUAGUAUGUUUAGAGAAGGUGUAUUUUCAG |  |  | 28.1 | 25.2
GUCUGGCUAGGAUAUACAUAGUCCACGAGUCGGUUGCCCUGACAUGAGGAUCACCCAUGUAGAAGGAGCGAGAA | 19.4 | 18.6 |  | 
CAACUGCAUGUGAGGAUAUGCACCGGCCAAGCCGGGCAGAAGGCACAUGAGGAUCACCCAUGUCAUCCUAUUGC | 12.6 | 27.8 |  | 
UAAACACCCUCAUGUGCCUGAGGACAUGAGGAUCACCCAUGUGAGGAUAUAGCCAUUAAAUCUAACUAGAAGGUAUAGGAAAUC | 651 | 190 |  | 
GUACUGUAGUGAGGAUAUACGAGAUCGAUAGAUCGGCGAUCCAAUAAUACAUGAGGAUCACCCAUGUAGAAGGCACUUCAGUAC | 7.07 | 99 |  | 
UGUUGUAUUACAGGAUAUCUAGUAUUGUUAUUUAGAGAAGGGUAUUCACAUGAGGAUCACCCAUGUAUAUACGAGGAAGUUGUG |  |  | 38.4 | 41.4
UCGCUGCGAGGAUAUACGUGCGCGCGCUUUCGUUUGCGCGUACAUGAGGAUCACCCAUGUAGAAGGCGCGCUGC | 16.2 | 15.8 |  | 
CCUCUGUUAGGAUAUCAAACACUAUCUGCUCCAGAGUUAAGUGAGAAGGGACAUGAGGAUCACCCAUGUAAAAU | 26.9 | 33.7 |  | 
UGGUACUACGGAGGAUAUCAUGUAGAUACAUGAGGAUCACCCAUGUCGAUGGAGACAUCGGAGAUUGAGAAGGCCGUAGUACCU |  |  | 610 | 29.4
AUCGGGUCAGGAUAUUGUUAGUUUAGUUGUUUGUAUUAGUUCGAGAAGGGACAUGAGGAUCACCCAUGUGGUAA | 58.4 | 73.2 |  | 
AGCUGUGGCAGAGGAUAUACUUCAAUAAUCCAUUGCAAAUAGCGAUGGACAUGAGGAUCACCCAUGUAGAAGGCUGUCUCAGCA | 19.9 | 46.2 |  | 
GGGUGGCGUAUAGGAUAUAUGGUACAUGAGGAUCACCCAUGUACAUAUGAUGUUCAUGUUUGUGUAUAGAAGGAUACGUCGCUA |  |  | 9.79 | 9.81
AAUGUUUUCAUAGGAUAUUGACAUUUAUUUAUUCAAGAAGGAUGAUUACAUGAGGAUCACCCAUGUUAAAAUGGAUUAACUAGU | 54.4 | 162 |  | 
ACGUCUUAGUAGAAGGGACUUCGGCUGGUAAGCAUCAUCUCCUUCUCACAUGAGGAUCACCCAUGUCAGGAUAUACUAAGAGUC | 7.24 | 7.35 |  | 
AACCUAUUACAGAAGGCCAGCUACAUGAGGAUCACCCAUGUCGAGUCAUGGAGGAUAUGUAGUAAUUUACUCGCAGAUGAGUGC |  |  | 24.4 | 4.9
GUAGCAUGCCAAGGAUAUUCAUAUAGUAGGCAAACAUGAGGAUCACCCAUGUAAUGAUCGCAGUGGGAGAAGGUGGGAUGCUAC |  |  | 31.8 | 21.1
UUUUCCAGAGGAUAUGCGAAUAAAUAAAACUUUUUUUUUUAACAUGAGGAUCACCCAUGUAGAAGGCUGAUUUU | 47.9 | 48.5 |  | 
ACGCGAUGGGAGAAGGUACUUUAAGAAUUUUACACAUGAGGAUCACCCAUGUAAGGAUAUCCCAUCGUUAAAUAUUAUACAGCA | 6.56 | 5.77 |  | 
GCUGGCAUGCAAGGAUAUCCUUCCGAGUAGGAAGGAGAAGGUGCUUGUGGGACAUGAGGAUCACCCAUGUAUGUUGGCCACGAC |  |  | 134 | 79.2
UUUGCAUUCCGAGGAUAUUCAUUUAAUGUCUUCACAUGAGGAUCACCCAUGUGGCGCUUGCGCCGGGAGAAGGCGGUUUGCUUU |  |  | 28.6 | 29.3
GAAUGGGAGUAGAAGGUACGUUAUUAGUUAAGGUAAGGAUAUACUAUAAUACAGACGACAUAUAAACAUGAGGAUCACCCAUGU |  |  | 10.3 | 6.55
UUAAUUCUGAUUCUUGAAAUACAUGAGGAUCACCCAUGUUCACAGGAUAUUGAUUAUGGUAGUAACAAGAAGGGUGUAUCAUAU | 66 | 113 |  | 
UAGAUGUGAGGAUAUACGUAGAUGCAGGUUCGUGUGGUGCUACAUGAGGAUCACCCAUGUAGAAGGCACGUCUU | 19.3 | 20.2 |  | 
UGGACCGAGCUAUCGGUUGACUCGAAGGAUAUGACAUGAGGAUCACCCAUGUGGGAUCUAAAUUGUCAGAAGGUUGGUUCUGGG | 367 | 140 |  | 

Sequence | apparent Kd [1] [nM] | apparent Kd [2] [nM] | apparent Kd [3] [nM] | apparent Kd [4] [nM]
GGAUAGGACAGAGGAUAUACGUACUAGAGAUACUAGCAAAAUUUCCUCACAUGAGGAUCACCCAUGUAGAAGGCUGUCCUAUCG | 21.4 | 563 |  | 
CAGGUAGACUGAGGAUAUACAAUAAACAGCUAGUCUAUCUAGCUGUCUACAUGAGGAUCACCCAUGUAGAAGGCAGUCUGCCUG | 17 | 17.4 |  | 
ACUUGCUUGCAGAAGGGUGACAUGAGGAUCACCCAUGUAGCGGGCUGGCGUAAAGUCAGCGCGCCACAGGAUAUGCAGGCCUCG |  |  | 61.2 | 47.6
CUGUACAUAGGAUAUAGUUGUUUUUACAUGAGGAUCACCCAUGUUACUCCUCUCUCUCUUCUAGAAGGAUGUUUCU | 65.8 | 50.1 |  | 
CAGUACUGAGGAUAUACAUGAGGAUCACCCAUGUGUUCCAGCGAGGAAACUAGCAAAAGUAGAAGGCAGUACUG | 20.4 | 278 |  | 
GGGUACACCGGAGGAUAUCAUGUAAAUACAUGAGGAUCACCCAUGUCGAUGGAGACAUCGGAGAUUGAGAAGGCCGAUGUACCG |  |  | 155 | 9.1
AGAAAACAUGAGGAUCACCCAUGUCAGGAUAUCCUGCGGCGAUACAAGCCACGUUGUCGGAGAAGGGACAGGGA | 58 | 89.7 |  | 
GUACUACAUGAGGAUCACCCAUGUGAGGAUAUGCGAAUUUCAUCAAAAGAUGAAAUUUGCAGAAGGCACUGUAC | 46.7 | 34 |  | 
AGACCGCUACGCCGGUUUCACGCACAGGAUAUGCGGUUACAUGAGGAUCACCCAUGUGGCCAUGUGCAGAAGGGUGGUUCGUUA |  |  | 36.1 | 11.5
GAGCUAUGAGGAUAUGCAUAUAUACGGUUUCGUGUGGUACUACAUGAGGAUCACCCAUGUAGAAGGCGUGGCAG | 17.4 | 17.9 |  | 
ACUAGAUGAGGAUAUGCAUGUUUUCAUGUUCUUCUAGAUUAACAUGAGGAUCACCCAUGUAGAAGGCGUCUUUA | 19.5 | 34.8 |  | 
CUGUUAUAGGUCCAGAAUUACAACAUGAGGAUCACCCAUGUGCAGGAUAUCGGGUUAAUUUUCGACGAGAAGGGCAUAGUCACG | 33.5 | 64.1 |  | 
AAUAUAAGAGCUGGUAAACUCAAAACAUGAGGAUCACCCAUGUAGGAUAUCAGCACGAUAAGUGCUGAGAAGGACAUCCAGCUC | 15 | 16.1 |  | 
AGCAUGGUAGGAUAUACGGAGCAUUAGGGUUUGUUGUGUGGACAUGAGGAUCACCCAUGUAGAAGGGCCGUGCA | 47 | 64.2 |  | 
GCUGCUUAUGAGAAGGCGAUCAUGAAACAUGAUCGAGGAUAUCAUGUAAACAUGAGGAUCACCCAUGUAUGGGUAUUAUGCAGC |  |  | 374 | 37.6
CACUCGUGUCUAGGAUAUGAGUGACAAGCGCGAGAUUUUCUCGCUGCUAGCUCAGAAGGAGACAUGAGGAUCACCCAUGUAAGG | 144 | 25.4 |  | 
AAGUCGUUAGGAUAUACAUGGAUAUACAUUUAUGUAGAACUACAUGAGGAUCACCCAUGUAGAAGGAACGAAUA | 38.2 | 54 |  | 
CGAUGUUAUGCAGGAUAUCUCCCUUGAAUGCGGAGAGAAGGGCAUAGGGAGACAUACGCCUUAUUACAUGAGGAUCACCCAUGU | 8.42 | 7.86 |  | 
ACGUUAAUUCGAGGAUAUCGGUGAUUUAUAUUACGAGAAGGCGAUAAUUGUGAUAAACUUAUAGACAUGAGGAUCACCCAUGUA |  |  | 42.7 | 38.8
GUAGGAAUCACAGGAUAUGCAUGCGCCGCUUCGUUCUACAUGAGGAUCACCCAUGUGUGGUCCGUGUAGAAGGGUGUUUGCUAC |  |  | 33.9 | 11.6
GUACAUGAGGAUCACCCAUGUAAAUGGGUAAAUAUAGAACGUAGAAGGAUGUAUUUACACAUGACAUAGGAUAUACUAUAUAGU | 93.8 | 73.9 |  | 
UUUGGGAGCACAGGAUAUGGCGCGUCGACCGCGCCAGAAGGGUGAUUCUGUUGGUGGCCACAUGAGGAUCACCCAUGUGCCUCC |  |  | 42.4 | 55.3
AUAGGUUAAGGAGGAUAUAGAGGGAGAAGUAAACAUGAGGAUCACCCAUGUAUUUAAUUAGUUUACUAGAAGGCUUAUGAUUGU |  |  | 39.2 | 43.7
GCAUGACAAAGUCAUGCAAUACGAACAUGAGGAUCACCCAUGUAGGAUAUGCUACUCAAAGAGUAGCAGAAGGACAUGUGUCUU | 33.2 | 182 |  | 
GUUAUGUUAGGAUAUGCUUAUGGUGGAUAAUCAGAUAUGAUGCAGAAGGGACAUGAGGAUCACCCAUGUACUGU | 21 | 23.8 |  | 
AUUUUGUCAGGAUAUGAGUAGUAGGACGAAAGUGUUAUUAUUUAGAAGGGACAUGAGGAUCACCCAUGUUUCUC | 12.3 | 15.8 |  | 
UUACUAUAACAGAAGGGUAGAUAAUAUAUAAAUGCAGGAUAUGUUACAUGAGGAUCACCCAUGUUUCACCCACAUGAGGAUCAC | 27.9 | 55.4 |  | 
